The nature of this data set: Toxicity liver stage against HepG2, at 10uM. The data set is classed as cell-based. Set-up: test concentration 10 uM, cell line HepG2-A16-CD81EGFP. Particulars: human, HepG2-A16-CD81EGFP cells; read-out: INHIBITION
The gist of the method: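 Uninfected HepG2-A16-CD81EGFP cells, 3 × 10^3 per well, 1536-well, plated on prespotted compound at 10 μM final, parasite-free screening media added to match infected plates; puromycin 10 μM positive, DMSO 0.5% negative; run in parallel with 48 h PbLuc assay at 37 °C, 5% CO2; viability by CellTiter-Glo luminescence, normalized to controls.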
As to `COCCCN(Cc1ccccn1)S(=O)(=O)N(C)C`, the cytotoxicity at 10 µM is 12%.

For the molecule `O=C(CCc1ccc(-n2cnnn2)cc1)Nc1ccncc1`, the cytotoxicity at 10 µM is -11.2%.

Turning to `COC(=O)CSc1nnc2[nH]c(=O)c3c(n12)CCCC3`, the cytotoxicity at 10 µM is -99.8%.

Consider `O=C(NC1CC(=O)N(C2CC2)C1)c1ccc(Cl)s1` (stereo not given), for which the cytotoxicity at 10 µM was 9.05%.

For the molecule `Fc1cnc(N2CCCn3c(nnc3Cn3cccn3)C2)nc1`, the cytotoxicity at 10 µM is 4.53%.

For the molecule `CCOc1ccc(CCC(=O)N2CC[C@H]3C(=O)NCCO[C@H]3C2)cc1`, the cytotoxicity at 10 µM stood at 12.1%.

As for `CCOC1CC2(CCN(Cc3cnn(C)c3)CC2)c2ccc(C)cc21` (stereo not given), the cytotoxicity at 10 µM was found to be 4.62%.

On to `CN1C[C@@H]2CN(C(=O)C3CCOC3)C[C@@H]2C1=O` (stereo not given in full), for which the cytotoxicity at 10 µM is -127%.

As for `CCCS(=O)(=O)N1C[C@@H](c2nc(C)no2)C[C@H]2OCC[C@H]21`, the cytotoxicity at 10 µM was -130%.

For the molecule `c1cncc(CN2CCc3c(CNc4nccs4)n[nH]c3C2)c1`, the cytotoxicity at 10 µM was determined as 1.04%.

Consider `Cc1cccc(C(=O)N2CCn3cnc(COCC4CC4)c3C2)c1`, for which the cytotoxicity at 10 µM was determined as 14%.

Take `NC(=O)c1c(NC(=O)CCCC(=O)O)sc2c1CCc1ccccc1-2`: the cytotoxicity at 10 µM was -1.25%.

Turning to `Cc1noc2nc3c(c(C(=O)/N=c4\[nH]ncs4)c12)CCC3`, the cytotoxicity at 10 µM is -0.493%.

Turning to `Cc1nc(N)cc(C2(C)CCCNC2)n1` (stereo not given), the cytotoxicity at 10 µM turned out to be 1.36%.

For `CN1CCC(c2cnc(NCc3nccn3C)cn2)CC1`, the cytotoxicity at 10 µM is -5.91%.

Consider `CN1CCOC(C)(C(=O)N2CCN(C3CCCC3)CC2)C1` (stereo not given), for which the cytotoxicity at 10 µM is -25.8%.

Take `Cc1ccnn1CCC(=O)N1CCC(c2cnccn2)CC1`: the cytotoxicity at 10 µM was -26.1%.

On to `Cc1ccc([C@@]2(O)CC[C@@H]3CN(S(=O)(=O)c4cn(C)nc4C)C[C@@H]32)cc1`, for which the cytotoxicity at 10 µM is -16.2%.

As to `O=C(CCCn1cccn1)N1C[C@@H](O)[C@H](Oc2cccc(F)c2)C1`, the cytotoxicity at 10 µM turned out to be 5.75%.

Regarding `Cc1ccc(S(=O)(=O)N2CCC(c3n[nH]cc3C)C2)cc1` (stereo not given), the cytotoxicity at 10 µM is -14.3%.

With `CN(C)C(=O)C1CN(Cc2cccs2)CCN(S(C)(=O)=O)C1` (stereo not given), the cytotoxicity at 10 µM is -33.1%.

Take `COc1ccc(CN(C)[C@@H]2CN(C(=O)c3cccn3C)C[C@H]2O)cc1`: the cytotoxicity at 10 µM was -21.5%.

Regarding `COc1cccc(N2CCN(C(=O)c3ccc(=O)n(C)c3)CC2)c1`, the cytotoxicity at 10 µM is -7.81%.

With `COc1ccc(OC)c(S(=O)(=O)NC(=O)C(C)OC)c1` (stereo not given), the cytotoxicity at 10 µM was -1.2%.

Take `COc1ccc(S(=O)(=O)NC(=O)C(C)OC)c(OC)c1` (stereo not given): the cytotoxicity at 10 µM was -6.67%.

Consider `O=C(NCCc1nncn1C1CC1)C1(c2ccccc2)CCC1`, for which the cytotoxicity at 10 µM worked out at 5.36%.

Take `Cc1ccc(CN(C)C(=O)NCC(C)(C)NS(C)(=O)=O)s1`: the cytotoxicity at 10 µM is -0.422%.

In the case of `COC(C)c1cccc(NCc2ccsc2)c1` (stereo not given), the cytotoxicity at 10 µM was -4.53%.

Turning to `O=C(c1ccc(-c2ccccc2)[nH]c1=O)N1CCN(C2CC2)CC1`, the cytotoxicity at 10 µM is 9.8%.

Turning to `CCc1cc(C)c(C(=O)N2CCCC(c3nnn[nH]3)C2)o1` (stereo not given), the cytotoxicity at 10 µM stood at 1.02%.

As to `CN1CCC(N(Cc2ccccc2)C(=O)c2ccn3cncc3c2)CC1`, the cytotoxicity at 10 µM came to 5.68%.

`CCC(C)NC(=O)CS(=O)(=O)Cc1cc(Cl)ccc1OC` (stereo not given): the cytotoxicity at 10 µM worked out at 10.8%.

For `COc1cc(NCCNC(=O)c2ccc3[nH]ccc3c2)cc(OC)c1`, the cytotoxicity at 10 µM turned out to be 6.44%.

In the case of `COc1cccc2c1N(CC(=O)Nc1ccc(Cl)cn1)CCC2`, the cytotoxicity at 10 µM is 64.9%.

In the case of `CN(C)c1cccc(C(=O)Nc2cnn(Cc3ccncc3)c2)c1`, the cytotoxicity at 10 µM is -9.19%.

Take `CCC(CNC(=O)c1ccc(C(N)=O)cc1)Oc1cccc(F)c1` (stereo not given): the cytotoxicity at 10 µM was -39.5%.

As for `O=C(NCc1nc(C2CC2)no1)N1CCOC(c2ccccc2)C1` (stereo not given), the cytotoxicity at 10 µM is -45.2%.

With `CCCn1nnnc1CSc1nccn1C`, the cytotoxicity at 10 µM is -3.39%.

On to `CN1CCN(C(C)(C)CNC(=O)C2CCCN2S(C)(=O)=O)CC1` (stereo not given), for which the cytotoxicity at 10 µM came out at 7.45%.

For `CC(CS(C)(=O)=O)N(C(=O)CCc1ccsc1)C1CC1` (stereo not given), the cytotoxicity at 10 µM came out at 1.97%.

For `OCC1CCCCN1Cc1nc(Cc2ccccc2)no1` (stereo not given), the cytotoxicity at 10 µM came out at 5.13%.

Turning to `CN(Cc1ccccn1)C(=O)c1ccc2c(c1O)OC(C)(C)C2`, the cytotoxicity at 10 µM was -11.8%.

Take `CN(Cc1ccc([S+](C)[O-])cc1)c1ccc(Cl)cn1` (stereo not given): the cytotoxicity at 10 µM was determined as 8.97%.

Take `Cc1noc(C)c1C(C)C(=O)N1CCCN(C)c2ccc(Cl)cc21` (stereo not given): the cytotoxicity at 10 µM came out at 3.89%.

Regarding `CCOc1cccnc1C(=O)N1CCC(c2ccccc2OC)C1` (stereo not given), the cytotoxicity at 10 µM was determined as 7.71%.

`CCc1ccc(C(=O)Nc2cc(N3CCNC3=O)ccc2Cl)o1`: the cytotoxicity at 10 µM was found to be 6.03%.

Regarding `Cn1cc(NC(=O)c2cc[nH]n2)cc(Cl)c1=O`, the cytotoxicity at 10 µM is -18.3%.

In the case of `CN1CCN(Cc2ccccc2CNC(=O)c2ccc(Br)cc2)CC1`, the cytotoxicity at 10 µM worked out at 4.44%.

Take `CN(C)CC(=O)N1CCc2sc(C(=O)N3CCN(C)CC3)cc21`: the cytotoxicity at 10 µM was -104%.

As for `CCN(C(=O)c1ccc2nnc(C3CCN(S(C)(=O)=O)C3)n2c1)C(C)C` (stereo not given), the cytotoxicity at 10 µM is -110%.

As for `CC(C)c1cc(NC(CO)CO)n2nccc2n1`, the cytotoxicity at 10 µM came to 6.33%.

Consider `Cc1nn(C)c2nc(N3CCCCC3c3cccnc3)sc12` (stereo not given), for which the cytotoxicity at 10 µM is -6.9%.

For the molecule `CN1CCC(N(CCc2ccccc2)C(=O)c2ccoc2)CC1`, the cytotoxicity at 10 µM is -5.42%.

With `CN(C)C(C(=O)N1CC(c2ccccn2)C1)c1cccc(F)c1` (stereo not given), the cytotoxicity at 10 µM is -0.95%.

Consider `Cc1cc2nc(C(C)C)cc(N(C)CC3CCCN3C)n2n1` (stereo not given), for which the cytotoxicity at 10 µM amounted to 8.49%.

For `CC(=O)N1CCC(Oc2ccc(Cl)cc2C(=O)N2CCCO2)CC1`, the cytotoxicity at 10 µM amounted to 15.3%.

In the case of `COc1ccc(CNC(=O)Cc2csc(C(C)=O)c2)cc1`, the cytotoxicity at 10 µM came to 4.95%.

Consider `COc1ccc(F)c(CN2CCCC(O)(CNCc3ncc[nH]3)C2=O)c1` (stereo not given), for which the cytotoxicity at 10 µM stood at 5.87%.

For `CCC[C@H]1CN(Cc2ccc(N(C)C)nc2)C[C@@H]1NC(=O)CSC`, the cytotoxicity at 10 µM amounted to 7.78%.

For the molecule `Cc1ccc(Cl)cc1-n1nnnc1C1(N2CCCC2)CCCC1`, the cytotoxicity at 10 µM turned out to be 1.18%.

Take `CCNC(=O)C1CCN(c2cc(-c3ccccc3)nc3ccnn23)C1` (stereo not given): the cytotoxicity at 10 µM is -16.9%.

For `Cc1ncsc1C(=O)N1CCn2nc(CN3CCSCC3)cc2C1`, the cytotoxicity at 10 µM was -51%.

`c1ccc(CCN2CCN(c3ncnc4[nH]ccc34)CC2)cc1`: the cytotoxicity at 10 µM came to 5.09%.

`Cc1nc(C(=O)N2CCN(c3ncccn3)[C@@H]3CS(=O)(=O)C[C@@H]32)cs1`: the cytotoxicity at 10 µM stood at 6.12%.

Consider `OC1(CN2CCCC2)COCCN(c2noc(-c3ccccc3)n2)C1` (stereo not given), for which the cytotoxicity at 10 µM is 0.726%.

For the molecule `CCn1nccc1S(=O)(=O)N1CCC2(CCCN(C(C)C)C2=O)C1` (stereo not given), the cytotoxicity at 10 µM was -10.9%.

As to `Cc1ccccc1N1CCN(C(=O)c2ncc(F)cc2F)C(C)C1` (stereo not given), the cytotoxicity at 10 µM is 11.4%.

Consider `COc1ccc(N2CCC(N3C[C@H](NC(C)=O)[C@@H](C(C)C)C3)CC2)cc1`, for which the cytotoxicity at 10 µM is -9.92%.

Consider `Cc1cc(NC(C)Cn2cccn2)n2nccc2n1` (stereo not given), for which the cytotoxicity at 10 µM stood at 1.99%.

In the case of `Cn1ccnc1C(NCc1ccccc1)c1ccc(F)cc1` (stereo not given), the cytotoxicity at 10 µM was determined as 0.573%.

Turning to `Cc1cnc(CN2CCOC(Cn3nc(C)cc3C)C2)cn1` (stereo not given), the cytotoxicity at 10 µM is -2.81%.

In the case of `CN(Cc1csc(-c2cnn(C)c2)n1)CC1CCN(CCO)CC1`, the cytotoxicity at 10 µM stood at 7.77%.

On to `c1ccc(Cn2cc(CNCC3CCCN3c3cccnn3)cn2)cc1` (stereo not given), for which the cytotoxicity at 10 µM was -4.03%.

Turning to `CCN1CCOC(CNCc2ccccn2)C1` (stereo not given), the cytotoxicity at 10 µM is -9.09%.

Consider `CN(Cc1ccsc1)C(=O)c1cc2c([nH]c1=O)CCCC2=O`, for which the cytotoxicity at 10 µM is -6.88%.

Regarding `Cc1nc(N2CCN(C(=O)c3ccc(O)cc3)CC2)c2cnn(C)c2n1`, the cytotoxicity at 10 µM was -4.91%.

For `Cc1cc(C)cc(OCC(=O)NC2CCN(S(C)(=O)=O)CC2)c1`, the cytotoxicity at 10 µM was -5.72%.

Regarding `CN(C)Cc1cnc(C2CCN(C(=O)c3ccccc3F)C2)[nH]1` (stereo not given), the cytotoxicity at 10 µM was 0.578%.

In the case of `O=S(=O)(C1CC1)N1CC[C@@H]2[C@@H]1CCN2Cc1cccs1`, the cytotoxicity at 10 µM stood at 5.77%.

As to `CS(=O)(=O)N1C[C@H]2CCC[C@@]2(COc2ccccn2)C1`, the cytotoxicity at 10 µM was 1.13%.

Take `CS(=O)(=O)NCc1cnc2n1CCN(Cc1ccoc1)CC2`: the cytotoxicity at 10 µM was -4.1%.

`CN(C)CCO[C@H]1CN(Cc2ccc3c(c2)OCO3)[C@@H]2COC[C@H]12`: the cytotoxicity at 10 µM was -5.5%.

Turning to `CN(Cc1ccccn1)C1CC2(CCN(Cc3cccnc3)CC2)C1`, the cytotoxicity at 10 µM is 0.925%.

As for `CO[C@H]1CN(Cc2ccc(C)o2)[C@@H]2CCCO[C@H]12`, the cytotoxicity at 10 µM was -144%.

`COCc1nnc2n1CCN(Cc1ccoc1)C2`: the cytotoxicity at 10 µM was -2.56%.

Regarding `COCC(=O)N1CCC2(CC1)COC(COCc1ccccn1)C2` (stereo not given), the cytotoxicity at 10 µM was -128%.

Turning to `CN(C)CCN1CCC2(CCCN(C(=O)C3CCC3)C2)CC1`, the cytotoxicity at 10 µM turned out to be 4.38%.

With `Cn1cc(CN2C[C@@H]3COC[C@]3(COCC3CC3)C2)cn1`, the cytotoxicity at 10 µM was -112%.

With `O=C(Cc1ccccn1)N1CCN2C[C@H](Oc3cccc(F)c3)C[C@H]2C1`, the cytotoxicity at 10 µM was found to be 3.94%.

As to `OCCN1CCC2(CC1)CC(NCc1ccccn1)c1ccccc1O2` (stereo not given), the cytotoxicity at 10 µM came out at 0.98%.

Consider `Cn1ccnc1CN1CCC2(CC1)CN(Cc1ccccc1)C(=O)CO2`, for which the cytotoxicity at 10 µM is -3.99%.

For the molecule `COc1cccc(-c2cc(C3=NC(=CN4CCN(C)CC4)NO3)[nH]n2)c1`, the cytotoxicity at 10 µM was -7.54%.

As for `OCC1N(Cc2ccco2)C2CCC1(O)CC2` (stereo not given), the cytotoxicity at 10 µM came to 3.1%.

For `O=C1[C@@H]2CC[C@@H](CN(C3CCOCC3)C2)N1Cc1cscn1`, the cytotoxicity at 10 µM is -7.15%.

Turning to `Cn1c(=NC(=O)CSCC(=O)Nc2nccs2)sc2ccccc21`, the cytotoxicity at 10 µM was -1.81%.

Values taken from ChEMBL document CHEMBL4513216, “Probing the Open Global Health Chemical Diversity Library for Multistage-Active Starting Points for Next-Generation Antimalarials” (ACS Infect Dis, 2020).
